These results are taken from ChEMBL document CHEMBL5046223, “AZD5438-PROTAC: A selective CDK2 degrader that protects against cisplatin- and noise-induced hearing loss” (Eur J Med Chem, 2021).

Experiment [1] addresses von Hippel-Lindau E3 ligase/Cyclin-dependent kinase 2 (Mus musculus). The experiment can be described thus: Protac activity at CDK2/VHL E3 ligase in mouse HEI-OC1 cells assessed as induction of CDK2 protein degradation measured after 24 hrs by Western blot analysis.
Experiment [2] addresses von Hippel-Lindau disease tumor suppressor/CDK2 (Danio rerio) (UniProt Q7ZWB1+Q68EH9). As to the kind of experiment: PROTAC activity at CDK2/VHL E3 ligase in 5 days post fertilization zebrafish assessed as decrease in CDK2 abundance measured after 24 hrs by immunoblot analysis. The note with it: dose 1.0 µM. In short, it runs like this: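 TuAB zebrafish larvae at 4 dpf, kept in E3 medium (pH 7.2) at 28.5°C, exposed 24 h to 0.1 nM–1 μM in E3 (controls 0.1% DMSO). Fish were collected before any ototoxin. Lysates were run at 20–30 μg protein per lane, probed with anti-CDK2 (1:500) against β-actin, and CDK2 bands quantified from three independent experiments.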

For experiment [3], the species on record is Danio rerio. As to the kind of experiment: Protection of cisplatin-induced ototoxicity in 5 days post fertilization zebrafish assessed as protection neuromast hair cells at 0.001 to 1 nM measured after 24 hrs by fluorescence microscopy. It counts as functional, organism-based. The note with it: dose upper 1.0 µM, time 5.0 day, in the assay text read “0.001 to 1 µM” for “0.001 to 1 nM”. In short, it runs like this: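 Zebrafish larvae at 4 dpf pre-exposed 24 h to 0.1 nM–1 μM in E3, then co-incubated 6 h with compound plus cisplatin 400 μM. After 1 h recovery, fish were fixed in 4% PFA and immunostained for otoferlin. Hair cells in otic, middle and opercular neuromasts were counted manually under a 40x fluorescence objective, 6–8 fish per experiment; mean ± SEM.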

The species named for experiment [4] is Danio rerio. The experiment can be described thus: Protection of kainic acid-induced ototoxicity in 5 days post fertilization zebrafish assessed as protection neuromast hair cells at 5 to 100 nM measured after 24 hrs by fluorescence microscopy. The note with it: dose 5-100 nM, time 5.0 day.
For experiment [5], the system named is Protein cereblon/Cyclin-dependent kinase 2 (Mus musculus). As to the kind of experiment: Protac activity at CDK2/CRBN E3 ligase in mouse HEI-OC1 cells assessed as induction of CDK2 protein degradation at 100 nM measured after 24 hrs by Western blot analysis.

Molecules are shown by their SMILES. Calls of active or inactive are those of the source. No cut-off for these calls is given here.

Take `Cc1ncsc1-c1ccc(CNC(=O)[C@@H]2C[C@@H](O)CN2C(=O)[C@@H](NC(=O)COCCn2cc(CCCS(=O)(=O)c3ccc(Nc4nccc(-c5cnc(C)n5C(C)C)n4)cc3)nn2)C(C)(C)C)cc1`: in experiment [1], the 50% degradation concentration (DC50) was found to be 100 nM. In addition, the result in experiment [2], in experiment [3] and in experiment [4] was Active.

As for `Cc1ncc(-c2ccnc(Nc3ccc(S(=O)(=O)CCCc4cn(CCOCCOCCOCCNc5cccc6c5C(=O)N(C5CCC(=O)NC5=O)C6=O)nn4)cc3)n2)n1C(C)C` (stereo unspecified), in experiment [5], the outcome was inactive.

For the compound `O=C1CCC(N2C(=O)c3cccc(NCCOCCOCCOCCn4cc(CO[C@H]5CC[C@H](NC(=O)c6n[nH]cc6NC(=O)c6c(F)cccc6F)CC5)nn4)c3C2=O)C(=O)N1` (stereo partly specified), the result in experiment [5] was inactive.
